According to ChEMBL document CHEMBL2010663, “Iodine-catalyzed condensation of isatin with indoles: a facile synthesis of di(indolyl)indolin-2-ones and evaluation of their cytotoxicity” (Bioorg Med Chem Lett, 2012):

Legend:
MDA-MB-231 = assay: Cytotoxicity against human MDA-MB-231 cells after 48 hrs by MTT assay; type: functional, cell-based; conditions: MDA-MB-231, 48 h
Outline: (§1)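 Cells seeded at 10,000 cells/100 μl in medium with 10% serum and left 24 h in a humid 5% CO2 chamber to adhere. Compounds were then added at a range of concentrations for 48 h. MTT (5 mg/mL stock in PBS, 10 μl per well) was added for 2 h.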

SK-N-SH = assay: Cytotoxicity against human SK-N-SH cells after 48 hrs by MTT assay; type: functional, cell-based; outline: as §1
A549 = assay: Cytotoxicity against human A549 cells after 48 hrs by MTT assay; type: functional, cell-based; conditions: A549, 48 h; outline: as §1
MRC5 = assay: Cytotoxicity against human MRC5 cells after 48 hrs by MTT assay; type: cell-based; conditions: MRC5, 48 h; outline: as §1

Row | SMILES | IC50 (MDA-MB-231) | IC50 (SK-N-SH) | IC50 (A549) | IC50 (MRC5)
1 | Cc1[nH]c2ccc([N+](=O)[O-])cc2c1C1(c2c(C)[nH]c3ccc([N+](=O)[O-])cc23)C(=O)Nc2ccccc21 | 99.4 µM | 0.94 µM | 0.89 µM | > 100 µM
2 | O=C1Nc2ccc(Cl)cc2C1(c1c(-c2ccccc2)[nH]c2ccccc12)c1c(-c2ccccc2)[nH]c2ccccc12 | > 100 µM | > 100 µM | > 100 µM | > 100 µM
3 | COC(=O)c1ccc2[nH]cc(C3(c4c[nH]c5ccc(C(=O)OC)cc45)C(=O)Nc4ccc(Cl)cc43)c2c1 | 10 µM | 9.9 µM | 71.5 µM | > 100 µM
4 | Cc1[nH]c2ccc([N+](=O)[O-])cc2c1C1(c2c(C)[nH]c3ccc([N+](=O)[O-])cc23)C(=O)Nc2ccc(Cl)cc21 | 10.1 µM | 1.23 µM | 69.4 µM | > 100 µM
5 | O=C1Nc2ccccc2C1(c1c[nH]c2ccc(Cl)cc12)c1c[nH]c2ccc(Cl)cc12 | 10 µM | 1.31 µM | > 100 µM | > 100 µM
6 | O=C1Nc2ccccc2C1(c1c[nH]c2ccc(Br)cc12)c1c[nH]c2ccc(Br)cc12 | 9.95 µM | 0.93 µM | 0.96 µM | > 100 µM
7 | c1ccc2[nH]ccc2c1 [INDOLE] | > 100 µM | 1.78 µM | > 100 µM | 15.6 µM
8 | O=C1Nc2ccccc2C1(c1c[nH]c2ccc([N+](=O)[O-])cc12)c1c[nH]c2ccc([N+](=O)[O-])cc12 | 9.98 µM | 0.99 µM | 7.9 µM | > 100 µM
9 | O=C1Nc2ccccc2C1=O [ISATIN] | > 100 µM | 9.84 µM | 13.5 µM | > 100 µM
10 | COC(=O)c1ccc2[nH]cc(C3(c4c[nH]c5ccc(C(=O)OC)cc45)C(=O)Nc4ccccc43)c2c1 | > 100 µM | 0.98 µM | 0.75 µM | > 100 µM
11 | COc1cccc2c1C(=O)c1c(O)c3c(c(O)c1C2=O)C[C@@](O)(C(=O)CO)C[C@@H]3O[C@H]1C[C@H](N)[C@H](O)[C@H](C)O1 [DOXORUBICIN] | 8.14 µM | 0.97 µM | 15.1 µM | 14.8 µM
12 | O=C1Nc2ccc(Cl)cc2C1(c1c[nH]c2ccc(Br)cc12)c1c[nH]c2ccc(Br)cc12 | > 100 µM | 1.04 µM | > 100 µM | > 100 µM
13 | Cc1[nH]c2ccccc2c1C1(c2c(C)[nH]c3ccccc23)C(=O)Nc2ccccc21 | > 100 µM | 0.98 µM | 0.92 µM | > 100 µM
14 | O=C1Nc2ccccc2C1(c1c(-c2ccccc2)[nH]c2ccccc12)c1c(-c2ccccc2)[nH]c2ccccc12 | > 100 µM | 9.6 µM | 8.91 µM | > 100 µM
15 | O=C1Nc2ccccc2C1(c1c[nH]c2ccccc12)c1c[nH]c2ccccc12 | > 100 µM | 0.9 µM | 1.23 µM | > 100 µM
16 | N#Cc1ccc2[nH]cc(C3(c4c[nH]c5ccc(C#N)cc45)C(=O)Nc4ccccc43)c2c1 | 99.1 µM | 0.94 µM | 0.97 µM | > 100 µM
17 | Cn1cc(C2(c3cn(C)c4ccccc34)C(=O)Nc3ccccc32)c2ccccc21 | > 100 µM | 1.32 µM | > 100 µM | > 100 µM
